In the library only some 3.7% were active in any assay of this set; here they are far more common.
Arbovirus anti: antivirals against arbovirus infection, primary screen, cell-based, full library, 10K replicate subset; 0.37% of 200,000 active; AID 1251, 2008; arbovirus infection cell-based antiviral screen; inhibition, % at 10 µM; in the data active means inhibition above about 30%
ROMK primary: ROMK potassium channel modulators, primary screen, cell-based, thallium flux, MLSMR library; ATP-sensitive inward rectifier potassium channel 1 (Homo sapiens), P48048; Tet-inducible ROMK, thallium flux fluorescence; actives lie on both sides; B-score at 10 µM; 2% of 130,000 active; AID 1918, 2009;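 active means signal ratio slope over the read window, or its plate-corrected B-score, at least 3 SD from the plate mean, either direction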;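 further: B-score of the F/F0 ratio slope over 7 to 12 s after thallium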
Cl transport mod: KCC2 cotransporter modulators, thallium flux, primary screen, cell-based, HEK293 KCC2, FluoZin-2 fluorescence, MLSMR. 2.2% of 190,000 active. B-score of Tl+ flux slope (higher = more flux/activation; lower = inhibition) at 10 µM. AID 1456, 2008. Solute carrier family 12 member 5 (Homo sapiens), Q9H2X9. KCC2 cells, thallium flux FluoZin-2 fluorescence;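 active means thallium flux slope and its plate-corrected score both differing from the plate sample mean at a set confidence after two filtering rounds, in either direction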;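 further: slope of fluorescence scaled to starting intensity during 10 to 20 s after thallium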
Mdm2 ligase inh: MDM2-luciferase reporter signal enhancers, primary screen, MDM2 E3 ligase inhibitor project, cell-based, luminescence, 1536-well. AID 1230, 2008. signal enhancement, % at 5 µM. E3 ubiquitin-protein ligase Mdm2 (Homo sapiens), Q00987. cell-based MDM2 ubiquitination luciferase reporter, 2 h; 0 = plate control, 100 = twice control, blank-subtracted. 0.11% of 210,000 active;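 active means signal enhancement of 30% or more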;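 further: luminescence tracks abundance of the self-degrading MDM2-luciferase fusion protein; higher signal means inhibition of MDM2 E3 ligase activity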
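Material: stable MDM2–luciferase fusion reporter cells / Quantity: 2000 cells/well / Dosing: single 5 µM compound dose, 0.2% final DMSO / Buffer or medium: DMEM / Schedule: 4 h cell settling then 2 h compound exposure, 37 °C / Detection: luminescence with SteadyLite reagent, 15 min at room temperature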
PKD1 inh: inhibitors of human PKD1 kinase, biochemical, fluorescence polarization; PKD1 kinase fluorescence polarization assay; inhibition, % (concentration not given with the values); 0.056% of 200,000 active; AID 797, 2007; in the data active means inhibition above about 50%
Target sequence (Q15139 whole entry, looked up): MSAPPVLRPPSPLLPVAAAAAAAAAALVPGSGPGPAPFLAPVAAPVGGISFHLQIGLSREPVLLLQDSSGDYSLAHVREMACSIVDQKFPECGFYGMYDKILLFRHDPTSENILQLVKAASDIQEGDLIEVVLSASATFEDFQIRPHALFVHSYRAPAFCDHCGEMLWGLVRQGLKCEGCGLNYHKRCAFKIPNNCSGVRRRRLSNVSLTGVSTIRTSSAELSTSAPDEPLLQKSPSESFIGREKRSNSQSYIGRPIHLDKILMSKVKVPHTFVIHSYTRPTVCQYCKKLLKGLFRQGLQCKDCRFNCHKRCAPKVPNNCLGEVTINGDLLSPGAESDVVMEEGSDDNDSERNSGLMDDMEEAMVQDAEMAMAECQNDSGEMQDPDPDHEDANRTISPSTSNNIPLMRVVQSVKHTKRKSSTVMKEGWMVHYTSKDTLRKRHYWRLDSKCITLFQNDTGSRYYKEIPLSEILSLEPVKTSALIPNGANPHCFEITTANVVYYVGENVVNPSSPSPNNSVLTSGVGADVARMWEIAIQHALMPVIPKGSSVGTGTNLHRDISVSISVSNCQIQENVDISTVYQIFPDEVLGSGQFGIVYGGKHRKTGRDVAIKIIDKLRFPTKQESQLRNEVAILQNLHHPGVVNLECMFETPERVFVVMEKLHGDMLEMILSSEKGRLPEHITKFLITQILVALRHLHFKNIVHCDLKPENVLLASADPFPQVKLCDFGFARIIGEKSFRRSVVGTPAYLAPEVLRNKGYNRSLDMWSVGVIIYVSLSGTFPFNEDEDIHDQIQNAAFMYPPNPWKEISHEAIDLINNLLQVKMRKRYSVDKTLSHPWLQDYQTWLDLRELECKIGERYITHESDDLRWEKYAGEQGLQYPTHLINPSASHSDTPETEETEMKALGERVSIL
m-calpain inh: inhibitors of pig calpain II, primary screen, biochemical, fluorogenic peptide substrate, 1536-well. inhibition, % at 16 µM. purified calpain II, 30 min. AID 1236, 2008. 0.37% of 220,000 active;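 active means inhibition above about 50%, limit read from the data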
KCC2 sec1: KCC2 modulators in sodium-free buffer, confirmation, cell-based, HEK293 KCC2, thallium flux, secondary assay. shares compounds with Cl transport mod. FluoZin2 fluorescence; hits give high values. normalised thallium flux (F/F0 slope) at 10 µM. 15% of 3,700 active;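 active means thallium flux slope above the same plate's solvent-only control mean plus 3 SD; inconclusive means the two replicate wells disagree; inactive means no significant difference from solvent-only control wells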
KCC2 bumet counter: thallium flux persisting under bumetanide in KCC2 cells, confirmation, counter-screen for KCC2 modulator project, cell-based, HEK293 KCC2, FluoZin2, secondary assay 3; normalized thallium flux at 10 µM; HEK293-KCC2 + bumetanide/ouabain; hits give high values; AID 1714, 2009; shares compounds with Cl transport mod; 49% of 3,700 active;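 active means thallium entry rate above the same plate's blocked-transporter control wells by more than 3 SD; inconclusive means the two repeat wells disagree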;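 further: raw slope of fluorescence over initial fluorescence between 10 and 20 s after thallium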
KCC2 sec2: KCC2 modulators without ouabain present, confirmation, cell-based, HEK293 KCC2, thallium flux, FluoZin2, secondary assay 2. shares compounds with Cl transport mod. thallium flux FluoZin2 fluorescence; actives lie on both sides; F/F0 rise rate, 10–20 s post-thallium. normalized thallium flux at 10 µM. 23% of 3,700 active;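 active means thallium flux slope more than 3 SD above or below the plate's solvent-only control mean, mostly below; inconclusive means the two repeat wells disagreed; inactive means no significant shift from solvent-only controls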
HEK counter1: thallium flux modulation in parental HEK cells, confirmation, counter-screen for KCC2 modulator project, cell-based, counterscreen 1; shares compounds with Cl transport mod; HEK293 parental cells, thallium flux FluoZin2, ouabain; baseline-ratio fluorescence slope, 10–20 s after thallium; thallium flux rate (normalised fluorescence) at 10 µM; 46% of 3,700 active;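 active means thallium flux rate significantly above the same plate's solvent-only control wells, beyond their mean plus 3 SD; inconclusive means the two replicate wells gave conflicting results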
KCC2 ouabain: KCC2 inhibitors and activators, ouabain retest, confirmation, HEK-KCC2 cells; shares compounds with Cl transport mod; AID 1717, 2009; 48% of 3,700 active; raw Tl+ flux slope (below DMSO = inhibition, above = activation) at 10 µM; HEK293-KCC2, thallium flux FluoZin2 fluorescence; bidirectional: low = inhibitor, high = activator;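 active means thallium flux slope beyond 3 SD from same-plate DMSO control mean in most replicates, usually higher, sometimes lower; inconclusive means repeat tests gave conflicting results; inactive means no significant difference from controls in most replicates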;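 further: slope of initial-normalized fluorescence between seconds 10 and 20 after thallium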
HEK counter2: native HEK Tl+ uptake effects, second counter-screen – HEK cells, counterscreen 2, counter-screen for KCC2 modulator project, confirmation. HEK293 parental, thallium flux FluoZin-2 fluorescence slope. 33% of 3,700 active. shares compounds with Cl transport mod. thallium flux slope at 10 µM;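 active means thallium flux slope above the same plate's solvent-control mean plus 3 SD in both duplicate wells; inconclusive means duplicate wells that disagreed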;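 further: run without ouabain in cells lacking the KCC2 cotransporter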
Large screens that a line does not name were inactive (follow-up assays come after a bar, where shown).

Cc1ccccc1OCC(=O)NNC(=O)CCN1C(=O)c2ccccc2C1=O	Cl transport mod -3.9 | KCC2 sec1 inactive | KCC2 bumet counter inactive | KCC2 sec2 0.023 | HEK counter1 inactive | KCC2 ouabain inconclusive | HEK counter2 inactive
COc1cccc(NC(=S)NN=C2CCCCCC2)c1	Cl transport mod 39 | KCC2 sec1 0.0185 | KCC2 bumet counter 0.0996 | KCC2 sec2 inconclusive | HEK counter1 0.0409 | KCC2 ouabain 0.0499 | HEK counter2 0.0174
O=C(CSc1nnc(Cc2ccccc2)o1)c1ccccc1	Cl transport mod -4.45 | KCC2 sec1 inactive | KCC2 bumet counter inconclusive | KCC2 sec2 0.0237 | HEK counter1 inactive | KCC2 ouabain inconclusive | HEK counter2 inactive
Cc1ccc(S(=O)(=O)N2CCC(=O)N(C(COCc3cccc(C)c3)Cc3ccccc3)CC2)cc1 (stereo unspecified)	none (no result: Mdm2 ligase inh)
COc1ccc(NC(=S)NC(=O)c2ccc(Br)o2)cc1	Cl transport mod 100 (no result: ROMK primary) | KCC2 sec1 0.057 | KCC2 bumet counter 0.14 | KCC2 sec2 0.061 | HEK counter1 0.12 | KCC2 ouabain 0.11 | HEK counter2 0.053
Cc1c(Nc2nc(-c3ccc(Cl)cc3)cs2)c(=O)n(-c2ccccc2)n1C	Cl transport mod -4.52 (no result: ROMK primary) | KCC2 sec1 inactive | KCC2 bumet counter inactive | KCC2 sec2 0.0241 | HEK counter1 0.00576 | KCC2 ouabain 0.0135 | HEK counter2 inconclusive
COCCNc1cc(C)c(C#N)c2nc3ccccc3n12	none | KCC2 sec1 inactive | KCC2 bumet counter inconclusive | KCC2 sec2 inactive | HEK counter1 inactive | KCC2 ouabain inactive | HEK counter2 inconclusive
CC1=C(C(=O)Nc2ccccc2)C(c2ccco2)C(C#N)=C(SCc2ccccc2)N1 (stereo unspecified)	none (no result: Cl transport mod) | KCC2 sec1 inactive | KCC2 bumet counter inactive | KCC2 sec2 inactive | HEK counter1 inactive | KCC2 ouabain inactive | HEK counter2 inactive
Cc1ccccc1C(=O)c1c[nH]c(C(=O)NCCc2ccccn2)c1	none
COc1ccc(-c2cc(-c3ccccc3)nc(=O)[nH]2)cc1	none (no result: Arbovirus anti, ROMK primary, Cl transport mod, Mdm2 ligase inh, PKD1 inh)
CCOC(=O)N=Nc1c(O)n(Cc2ccccc2)c2ccccc12	Cl transport mod 6.9 | KCC2 sec1 inactive | KCC2 bumet counter 0.013 | KCC2 sec2 inactive | HEK counter1 0.012 | KCC2 ouabain inactive | HEK counter2 0.014
COc1ccc(OC)c(C(=O)c2coc3ccc(OC(C)=O)cc23)c1	none (no result: Cl transport mod)
CC1=NN(c2ccccc2)C(=O)C1C(=O)c1cc([N+](=O)[O-])cc([N+](=O)[O-])c1 (stereo unspecified)	none
COc1ccc(C(=O)NN)cc1	none (no result: Arbovirus anti, ROMK primary, PKD1 inh)
O=C(NNC(=S)Nc1ccc(Br)cc1)c1ccc(N2CCOCC2)c([N+](=O)[O-])c1	Cl transport mod -3.83 (no result: Mdm2 ligase inh) | KCC2 sec1 inactive | KCC2 bumet counter inactive | KCC2 sec2 inactive | HEK counter1 inconclusive | KCC2 ouabain 0.0158 | HEK counter2 inactive
NC(=S)N=Nc1c(O)n(Cc2ccccc2)c2ccccc12	Cl transport mod 8.8 (no result: ROMK primary) | KCC2 sec1 inactive | KCC2 bumet counter 0.0083 | KCC2 sec2 inactive | HEK counter1 0.011 | KCC2 ouabain inconclusive | HEK counter2 inconclusive
N#CC1=C(N)NC(SCc2ccccc2)=C(C#N)C12CCCCC2	Cl transport mod -3.2 (no result: ROMK primary) | KCC2 sec1 inactive | KCC2 bumet counter inactive | KCC2 sec2 inconclusive | HEK counter1 inactive | KCC2 ouabain inactive | HEK counter2 inactive
CC1C/C(=N\NC(=S)NCc2ccccc2)CC(C)(C)C1 (stereo unspecified)	none
CC1Cc2ccccc2N1C(=O)CO/N=C/c1ccccc1OC(F)F (stereo unspecified)	Cl transport mod -5.6 (no result: ROMK primary) | KCC2 sec1 inactive | KCC2 bumet counter inconclusive | KCC2 sec2 0.023 | HEK counter1 inconclusive | KCC2 ouabain 0.013 | HEK counter2 inactive
O=C(Nc1nc2c(s1)CN(Cc1ccccc1)CC2)c1cccc(S(=O)(=O)N2CCc3ccccc32)c1	Cl transport mod 3.42 (no result: ROMK primary) | KCC2 sec1 0.00453 | KCC2 bumet counter 0.0015 | KCC2 sec2 0.0207 | HEK counter1 0.00509 | KCC2 ouabain 0.0126 | HEK counter2 0.00789
CN(Cc1ccccc1)c1ccc(C(=O)O)cc1[N+](=O)[O-]	none (no result: ROMK primary)
Cc1cccc(C(=O)N[C@H](C(=O)OCC(=O)NC2CCS(=O)(=O)C2)C(C)C)c1 (stereo partly specified)	none
CCCCn1c(=S)[nH]c2ccc(N3CCOCC3)cc2c1=O	Cl transport mod 12 | KCC2 sec1 0.0143 | KCC2 bumet counter 0.0308 | KCC2 sec2 inactive | HEK counter1 0.03 | KCC2 ouabain 0.0319 | HEK counter2 0.0163
CCOC(=O)N=Nc1c(O)n(CC)c2ccccc12	none
Cc1ccccc1NC(=S)Nc1ccc2[nH]c(=O)[nH]c2c1	none (no result: Arbovirus anti, ROMK primary, PKD1 inh)
CCc1ccc(/C=N/NC(=O)c2cc(-c3ccncc3)nc3ccccc23)s1	none (no result: ROMK primary)
OCC1(Cc2ccccc2)CCCN(Cc2c[nH]c3ccccc23)C1 (stereo unspecified)	none

High-throughput results (PubChem)
